KCNK9 inh = KCNK9 potassium channel inhibitors, primary screen, HEK293 cells, thallium flux | 1.2% of 310,000 active | AID 488922, 2010 | FluxOR thallium flux fluorescence; stronger effect = lower value | B-score at 10 µM | Potassium channel subfamily K member 9 (Homo sapiens), Q9NPC2;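 active means ratio B-score over 3 SD below the library mean, with starting fluorescence within 5 SD of its mean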;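 further: negative B-score means less thallium flux so channel inhibition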
KCNQ1 act = potentiators or activators of KCNQ1 channel, primary screen, cell-based, thallium flux, high-throughput. 0.35% of 310,000 active. CHO-K1 KCNQ1, thallium flux FluxOR fluorescence; stronger effect = higher value. Potassium voltage-gated channel subfamily KQT member 1 (Homo sapiens), P51787. B-score at 10 µM;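 active means fluorescence ratio B-score, a plate-corrected score, at least three library SD, with initial intensity B-score within 5 SD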
Target sequence (P51787 whole entry, looked up): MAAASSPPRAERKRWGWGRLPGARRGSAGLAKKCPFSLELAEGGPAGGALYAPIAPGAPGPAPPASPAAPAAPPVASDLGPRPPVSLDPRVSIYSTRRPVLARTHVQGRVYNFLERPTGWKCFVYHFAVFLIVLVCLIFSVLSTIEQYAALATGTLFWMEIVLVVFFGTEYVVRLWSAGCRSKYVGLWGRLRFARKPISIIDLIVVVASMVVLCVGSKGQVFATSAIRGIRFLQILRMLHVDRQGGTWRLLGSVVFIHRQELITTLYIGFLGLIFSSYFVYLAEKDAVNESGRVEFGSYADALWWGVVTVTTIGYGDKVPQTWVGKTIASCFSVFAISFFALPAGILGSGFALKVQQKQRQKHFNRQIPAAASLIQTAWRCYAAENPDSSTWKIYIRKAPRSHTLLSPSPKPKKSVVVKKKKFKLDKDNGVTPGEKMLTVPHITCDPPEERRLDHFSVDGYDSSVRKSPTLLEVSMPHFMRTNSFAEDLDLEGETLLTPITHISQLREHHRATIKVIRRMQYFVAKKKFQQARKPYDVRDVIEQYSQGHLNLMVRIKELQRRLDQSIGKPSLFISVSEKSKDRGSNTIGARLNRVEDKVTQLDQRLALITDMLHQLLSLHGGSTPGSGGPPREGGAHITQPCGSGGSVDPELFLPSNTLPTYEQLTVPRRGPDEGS
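System: CHO-K1 cells stably expressing KCNQ1 / Medium: assay buffer for compound exposure, DMSO matched across wells / Reagent: thallium- and potassium-containing depolarizing buffer / Compound: one concentration, matched DMSO / Incubation: 20 min compound pretreatment at room temperature / Measured by: kinetic FluxOR fluorescence, 10 s baseline plus 110 s post-stimulus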
Kir21 block = inhibitors of mouse Kir2.1 inward-rectifier potassium channel; Inward rectifier potassium channel 2 (Mus musculus), P35561; HEK293-Kir2.1, FluxOR thallium flux fluorescence; stronger effect = lower value; B-score at 10 µM; 0.85% of 310,000 active; AID 1672, 2009;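 active means fluorescence ratio B-score at or below minus 3 SD of library scores, with starting-brightness B-score within 2 SD, cut at about -4.2 in these data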;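 further: channel flux triggered by added potassium and thallium sulfate stimulus; B-score of peak minus minimum fluorescence over baseline after thallium stimulus; more negative B-score means stronger Kir2.1 block with less thallium influx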
KCNQ1 inh = inhibitors of human KCNQ1 channel, primary screen, cell-based, thallium flux, high-throughput; Potassium voltage-gated channel subfamily KQT member 1 (Homo sapiens), P51787; CHO-K1 KCNQ1, FluxOR thallium flux fluorescence; stronger effect = higher value; B-score at 10 µM; 1.3% of 310,000 active; AID 2642, 2010;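 active means compounds whose thallium flux B-score, printed positive for inhibition, exceeds three library SD while starting fluorescence stays within three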;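 further: channel opened by potassium depolarization with thallium stimulus after 20 min compound exposure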
hERG protect = hERG rescue from dofetilide block, primary screen, cell-based, CHO-hERG, FluxOR thallium flux, dofetilide IC70; activation (rescue from dofetilide block), less the hit threshold, % at 10 µM; Voltage-gated inwardly rectifying potassium channel KCNH2 (Homo sapiens), Q12809; 0.51% of 310,000 active; dofetilide IC70 present; AID 1511, 2009;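 active means activation above the mean of controls blocked by dofetilide plus 5 SD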;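 further: thallium influx through hERG after potassium depolarization seen as dye fluorescence rise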
KCNK3 inh = human KCNK3 channel inhibitors, primary screen, CHO cells, FluxOR thallium flux, B-score. B-score at 10 µM. FluxOR fluorescence; stronger effect = lower value. 0.84% of 340,000 active;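 active means B-score under library mean minus 4 SD, starting fluorescence ratio at most library mean plus 5 SD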;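 further: more negative B-score means stronger inhibition of thallium flux through KCNK3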
KCNK9 block conf = KCNK9 potassium channel inhibitors, confirmation, HEK293 cells, thallium flux, duplicate | shares compounds with KCNK9 inh | FluxOR thallium flux fluorescence | inhibition, % at 10 µM | 43% of 4,900 active;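 active means thallium signal inhibited by more than 5 SD of the compound-free buffer control wells, on both duplicate plates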;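 further: 0% = assay buffer control wells without compound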
Kir2-1 spec = mouse Kir2.1 channel inhibition, confirmation, selectivity assay for KCNK9 modulator project, cell-based, HEK293, thallium flux; shares compounds with KCNK9 inh; Kir2.1 cells, FluxOR thallium flux fluorescence; inhibition, % at 10 µM; 4% of 4,900 active;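 active means thallium signal drop more than 5 SD beyond the mean of the no-compound control wells, seen in both duplicate plates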;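 further: signal is fluorescence rise after thallium addition divided by baseline fluorescence; plate controls were assay buffer only for no effect and full block by chlorpromazine control for full effect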
HEK293 Tl ctr = thallium flux in non-induced HEK293 cells, confirmation, counter-screen for KCNK9 inhibitor project, cell-based, second counter screen, non-induced KCNK9-HEK293; shares compounds with KCNK9 inh; FluxOR thallium flux; inhibition, % at 10 µM; 40% of 4,900 active; AID 492997, 2010;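 active means thallium signal drop beyond 5 SD of the untreated control mean, on both duplicate plates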;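 further: plate controls were buffer only IC0 wells for no effect and SID17386958 at its maximal inhibitory level for full effect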
* hit, by the source's call; i = inactive; x = no result given. Only some compounds are listed: those with a hit (about 3.7% of all), similar ones and a draw of the others.

SMILES | KCNK9 inh | KCNQ1 act | Kir21 block | KCNQ1 inh | hERG protect | KCNK3 inh | KCNK9 block conf | Kir2-1 spec | HEK293 Tl ctr
Cc1ccc(-c2cc(-c3ccc(C)cc3)[n+](-c3ccccc3)c(-c3ccc(C)cc3)c2)cc1 | -19* | i | -12* | 9* | -39 | -18* | 76%* | 84%* | i
Cc1nn(Cc2ccccc2)c(C)c1C(=O)OCC(=O)Nc1cc(S(C)(=O)=O)ccc1Cl | i | i | 1.7 | i | 2 | i | x | x | x
CC(C)COc1ccc(Cc2c(O)[nH]c(=S)[nH]c2=O)cc1 | i | i | -0.15 | i | -2 | i | x | x | x
COC(=O)C1=C(c2c(C)noc2C)C[C@@H]2CC[C@H]1N2C(=O)NCc1ccco1 | x | x | x | x | x | i | x | x | x
Cc1cc(C)cc(N2C(=O)/C(=C\c3ccc(N4CCN(C)CC4)o3)C(=O)NC2=S)c1 | -9.1* | i | -7.1 | 10* | -30 | i | 55%* | 34%* | 70%*
CCC1CN1P1(=O)OCC(C)([N+](=O)[O-])CO1 (stereo not drawn) | x | x | x | x | x | i | x | x | x
Cc1cccc(C(=O)Nc2ccc(Cl)cc2C(=O)c2ccccc2)c1 | -8.4* | i | 0.15 | i | -10 | i | 32%* | i | 31%*
COC(=O)C1=C(c2cccc(OCc3ccccc3)c2)C[C@@H]2CC[C@H]1N2C(=O)NCc1ccc(C(F)(F)F)cc1 | x | x | x | x | x | i | x | x | x
O=C(Nc1nccs1)c1c(O)c2c(n(Cc3ccco3)c1=O)CCCC2 | -8.2* | i | 0.23 | 6* | -7 | i | 44%* | i | 36%*
Fc1ccc(CN2CCN(c3ccc(Cl)cc3)CC2)cc1 | i | i | -0.07 | i | -6 | i | x | x | x
O=C(c1ccc(Cl)cc1)C1CCCN(Cc2cccc3cnccc23)C1 (stereo not drawn) | i | i | -1.4 | i | -26 | i | i | i | i
Cc1cc(C(=O)CS(=O)c2ccc(F)cc2)cc(C)c1OC(=O)N(C)C (stereo not drawn) | i | i | -1.2 | i | -9 | i | x | x | x
CC(=O)NC1C(OC(=O)Cc2ccccc2)OC(COC(C)=O)C(OC(C)=O)C1OC(C)=O (stereo not drawn) | i | i | -0.12 | i | -12 | i | x | x | x
O=C(c1cc(F)ccc1F)C1CCCN(Cc2ccc3nonc3c2)C1 (stereo not drawn) | i | i | 0.24 | i | -5 | i | i | i | i
Cc1ccc(-c2cc(-c3ccccc3)cc(-c3ccccc3)[n+]2-c2ccccc2)cc1 | -9.2* | i | -9.7* | i | -46 | i | 75%* | 79%* | 34%*
CCN1C[C@]2(CO)CC[C@H](OC)[C@@]34C5C[C@H]6[C@H](OC)C5[C@](O)(C[C@H]6OC)[C@@](O)(C(OC)C23)[C@@H]14 (stereo partly drawn) | i | i | 0.82 | i | -6 | i | x | x | x
CCCCC/C(=N/O)c1c(C)[nH]c2ccccc12 | i | i | -1.7 | i | -4 | i | x | x | x
CCN(CC)S(=O)(=O)c1ccc(C(=O)NC2CN3CCC2CC3)cc1 (stereo not drawn) | i | i | 0.95 | i | -5 | i | x | x | x
O=C(CCC(=O)N1CC2C[C@@H](C1)Cn1c2cccc1=O)NCCc1ccccc1 | i | i | 0.1 | i | -3 | i | x | x | x
CCCCC/C(=N\O)c1c[nH]c2ccccc12 | -13* | i | -0.6 | i | -6 | i | 56%* | i | 25%*
N=C1c2ccccc2CN1c1ccc(F)c([N+](=O)[O-])c1 | i | i | -0.53 | i | 0 | i | x | x | x
O=c1[nH]c(=O)n(-c2ccccc2F)c(O)c1/C=C1\C=Nc2ccccc21 | i | i | 0.63 | i | -13 | i | x | x | x
O=C1Nc2ccccc2/C1=C/c1cnc[nH]1 | i | i | -2 | i | -16 | i | x | x | x
CSc1ccc(CN2CCN(c3ccccc3C)CC2)cc1 | i | i | -1.5 | i | -10 | i | i | i | i
Cc1ccc(-c2cc(-c3ccc(C)cc3)[n+](C)o2)cc1 | i | i | 2.3 | i | -24 | i | x | x | x
SMILES | KCNK9 inh | KCNQ1 act | Kir21 block | KCNQ1 inh | hERG protect | KCNK3 inh | KCNK9 block conf | Kir2-1 spec | HEK293 Tl ctr
CCC(=O)c1cn(Cc2ccccc2)c2ccccc12 | i | i | 0.01 | i | -21 | i | x | x | x
CC(C)c1ccc(C2NCc3ccccc3-n3cccc32)cc1 (stereo not drawn) | i | i | -0.19 | i | -10 | i | x | x | x
Cc1ccc(/C=C2\C(=O)NC(=S)N(c3ccc(F)cc3)C2=O)o1 | i | i | -2.4 | i | 0 | i | x | x | x
C[C@]12CCC3C(CC[C@H]4C[C@H](O)CC[C@]34C)C1[C@@H](O)[C@@H](O)[C@@H]2O (stereo partly drawn) | x | x | x | x | x | i | x | x | x
CCCCn1c(=O)c(C=Nc2ccc(Cl)cc2)c(O)n(Cc2ccco2)c1=O | i | i | 1.5 | i | -2 | i | i | i | i
Cc1cccc2c1=NC(=O)/C(=C/c1c(O)[nH]c(=O)[nH]c1=O)C=2 | i | i | 3 | i | -3 | i | x | x | x
CCc1ccc(N2C(=O)NC(=O)/C(=C/c3cccn3CCOc3ccc(C(C)CC)cc3)C2=O)cc1 (stereo not drawn) | i | i | 1.6 | i | -2 | i | i | i | i
Cn1c(O)c(/C=N/N2CCOCC2)c(=O)[nH]c1=S | i | i | -0.06 | i | -6 | x | x | x | x
CCOc1ccc(CC2(CCc3ccncc3)C(=O)NC(=O)NC2=O)cc1 | i | i | 2.7 | i | -5 | i | x | x | x
